From PMC11523056 (RSC Advances, 2024)
Ends that are not written are not given here. Peptide text beside a SMILES is read from it.

Key:
[1] = tested on: murine primary neurons; format: cell-based, mouse; details: all concentrations tested (1, 5 & 10 μM), 60 min, 37 °C, live-cell confocal microscopy
Method in brief: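 Mature murine primary neurons were incubated for 60 min in neurobasal medium with TAMRA-labelled peptide at 1, 5 or 10 μM, washed, and imaged live by confocal microscopy in an incubation chamber. The read-out was average fluorescence intensity per cell. Neurons showing homogeneous cytoplasmic plus nucleolar fluorescence were scored as transduced. Data are mean ± standard deviation, with equal n per group.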

[2] = tested on: acute ischaemic stroke patients; details: ESCAPE-NA1, acute ischaemic stroke; cited from earlier work
[3] = particularly upon co-treatment with Alteplase; cited from earlier work

Row | Molecule | uptake by mean fluorescence intensity per cell (comparison in words) [1] | safety in clinical trial [2] | degradation in human plasma (in words) [3]
1 | CC[C@H](C)[C@H](NC(=O)[C@H](CO)NC(=O)[C@H](CO)NC(=O)[C@H](CC(C)C)NC(=O)[C@H](CCCCN)NC(=O)c1ccc2c(c1)C(=O)OC21c2ccc(N(C)C)cc2Oc2cc(N(C)C)ccc21)C(=O)N[C@@H](CCC(=O)O)C(=O)N[C@@H](CO)C(=O)N[C@@H](CC(=O)O)C(=O)N[C@H](C(=O)O)C(C)C [TAMRA-NR2B9c] (HELM PEPTIDE1{[CN(C)c1ccc2c(c1)Oc1cc(N(C)C)ccc1C21OC(=O)c2cc(C(=O)[*:2])ccc21].K.L.S.S.I.E.S.D.V}$$$$V2.0) | much lower than for any other peptide construct tested |  | 
2 | YGRKKRRQRRR [TAMRA-Tat] | dose response is minimal |  | 
3 | YGRKKRRQRRRKLSSIESDV [Tat-NR2B9c, nerinetide] |  | good safety profile | rapid degradation
